{
  "source": "ChEMBL document CHEMBL1154432",
  "about": "“Synthesis and pharmacological investigation of novel 4-(2-methylphenyl)-1-substituted-4H-[1,2,4]triazolo[4,3-a]quinazolin-5-ones as new class of H(1)-antihistaminic agents” (2008)",
  "key": {"[1]": {"tested_on": "Mus musculus", "test": "Sedative-hypnotic activity in Swiss Albino mouse assessed as CNS depression at 5 mg/kg, po after 3 hrs", "type": "functional", "procedure,_shortened": "(§1)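 The basal motor activity score was recorded first. Compound was then given orally in 1% CMC, and scores were taken at 1, 2 and 3 h post-dose. % reduction in motor activity = [(A−B)/A]×100, with A the basal score and B the post-treatment score. Significance was tested by Student's t-test.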"}, "[2]": {"tested_on": "Cavia porcellus", "test": "Antihistaminic activity against Dunkin-Hartley guinea pig assessed as protection against histamine-induced bronchospasm at 10 mg/kg, po", "type": "functional", "procedure,_shortened": "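Male Dunkin Hartley guinea pigs (250–300 g), fasted 12 h, six per group. Dosed orally in 1% CMC, then challenged with histamine aerosol (0.2% aqueous histamine acid chloride) sprayed from a pocket nebulizer into a closed cage. Preconvulsion onset time was recorded, and animals stable beyond 6 min counted as protected. Mean preconvulsion time vs control expressed as % protection.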"}, "[3]": {"tested_on": "Mus musculus", "test": "Sedative-hypnotic activity in Swiss Albino mouse assessed as CNS depression at 5 mg/kg, po after 2 hrs", "type": "functional", "procedure,_shortened": "as §1"}, "[4]": {"tested_on": "Mus musculus", "test": "Sedative-hypnotic activity in Swiss Albino mouse assessed as CNS depression at 5 mg/kg, po after 1 hr", "type": "functional", "procedure,_shortened": "as §1"}, "[5]": {"tested_on": "Cavia porcellus", "test": "Antihistaminic activity against Dunkin-Hartley guinea pig assessed as protection against histamine-induced bronchospasm at 10 mg/kg, po"}},
  "data": [
    {"molecule": "Cc1ccccc1-n1c(=O)c2ccccc2n2cnnc12", "values": [
      {"measurement": "Activity", "setting": "[1]", "result": 5, "unit": "%"},
      {"measurement": "Activity", "setting": "[2]", "result": 69.87, "unit": "%"},
      {"measurement": "Activity", "setting": "[3]", "result": 11, "unit": "%"},
      {"measurement": "Activity", "setting": "[4]", "result": 9, "unit": "%"}
    ]},
    {"molecule": "Cc1ccccc1-n1c(=O)c2ccccc2n2c(CCl)nnc12", "values": [
      {"measurement": "Activity", "setting": "[1]", "result": 4, "unit": "%"},
      {"measurement": "Activity", "setting": "[2]", "result": 68.56, "unit": "%"},
      {"measurement": "Activity", "setting": "[3]", "result": 13, "unit": "%"},
      {"measurement": "Activity", "setting": "[4]", "result": 8, "unit": "%"}
    ]},
    {"molecule": "Cc1ccccc1-n1c(=O)c2ccccc2n2c(CN3CCN(C)CC3)nnc12", "values": [
      {"measurement": "Activity", "setting": "[1]", "result": 10, "unit": "%"},
      {"measurement": "Activity", "setting": "[2]", "result": 72.05, "unit": "%"},
      {"measurement": "Activity", "setting": "[3]", "result": 18, "unit": "%"},
      {"measurement": "Activity", "setting": "[4]", "result": 12, "unit": "%"}
    ]},
    {"molecule": "CCCc1nnc2n(-c3ccccc3C)c(=O)c3ccccc3n12", "values": [
      {"measurement": "Activity", "setting": "[1]", "result": 8, "unit": "%"},
      {"measurement": "Activity", "setting": "[2]", "result": 69.47, "unit": "%"},
      {"measurement": "Activity", "setting": "[3]", "result": 17, "unit": "%"},
      {"measurement": "Activity", "setting": "[4]", "result": 13, "unit": "%"}
    ]},
    {"molecule": "Cc1ccccc1-n1c(=O)c2ccccc2n2c(C)nnc12", "values": [
      {"measurement": "Activity", "setting": "[1]", "result": 8, "unit": "%"},
      {"measurement": "Activity", "setting": "[2]", "result": 72.45, "unit": "%"},
      {"measurement": "Activity", "setting": "[3]", "result": 14, "unit": "%"},
      {"measurement": "Activity", "setting": "[4]", "result": 11, "unit": "%"}
    ]},
    {"molecule": "Cc1ccccc1-n1c(=O)c2ccccc2n2c(CN3CCNCC3)nnc12", "values": [
      {"measurement": "Activity", "setting": "[1]", "result": 9, "unit": "%"},
      {"measurement": "Activity", "setting": "[2]", "result": 70.7, "unit": "%"},
      {"measurement": "Activity", "setting": "[3]", "result": 13, "unit": "%"},
      {"measurement": "Activity", "setting": "[4]", "result": 12, "unit": "%"}
    ]},
    {"molecule": "Cc1ccccc1-n1c(=O)c2ccccc2n2c(N3CCOCC3)nnc12", "values": [
      {"measurement": "Activity", "setting": "[1]", "result": 10, "unit": "%"},
      {"measurement": "Activity", "setting": "[2]", "result": 70.33, "unit": "%"},
      {"measurement": "Activity", "setting": "[3]", "result": 15, "unit": "%"},
      {"measurement": "Activity", "setting": "[4]", "result": 10, "unit": "%"}
    ]},
    {"molecule": "Cc1ccccc1-n1c(=O)c2ccccc2n2c(CN3CCCCC3)nnc12", "values": [
      {"measurement": "Activity", "setting": "[1]", "result": 9, "unit": "%"},
      {"measurement": "Activity", "setting": "[2]", "result": 69.47, "unit": "%"},
      {"measurement": "Activity", "setting": "[3]", "result": 16, "unit": "%"},
      {"measurement": "Activity", "setting": "[4]", "result": 13, "unit": "%"}
    ]},
    {"molecule": "CCc1nnc2n(-c3ccccc3C)c(=O)c3ccccc3n12", "values": [
      {"measurement": "Activity", "setting": "[1]", "result": 9, "unit": "%"},
      {"measurement": "Activity", "setting": "[2]", "result": 70.78, "unit": "%"},
      {"measurement": "Activity", "setting": "[3]", "result": 14, "unit": "%"},
      {"measurement": "Activity", "setting": "[4]", "result": 13, "unit": "%"}
    ]},
    {"molecule": "CN(C)CCC(c1ccc(Cl)cc1)c1ccccn1.O=C(O)/C=C\\C(=O)O", "note": "(centres undefined) [CHLORPHENIRAMINE MALEATE]", "values": [
      {"measurement": "Activity", "setting": "[1]", "result": 22, "unit": "%"},
      {"measurement": "Activity", "setting": "[5]", "result": 71, "unit": "%"},
      {"measurement": "Activity", "setting": "[3]", "result": 32, "unit": "%"},
      {"measurement": "Activity", "setting": "[4]", "result": 37, "unit": "%"}
    ]},
    {"molecule": "Cc1ccccc1-n1c(=O)c2ccccc2n2c(N3CCCC3)nnc12", "values": [
      {"measurement": "Activity", "setting": "[1]", "result": 7, "unit": "%"},
      {"measurement": "Activity", "setting": "[2]", "result": 68.81, "unit": "%"},
      {"measurement": "Activity", "setting": "[3]", "result": 14, "unit": "%"},
      {"measurement": "Activity", "setting": "[4]", "result": 10, "unit": "%"}
    ]}
  ]
}
